CendR NRP1 mod – modulators of CendR peptide binding to NRP-1, primary screen, biochemical, fluorescence polarization, uHTS; FAM-RPARPAR peptide binding to NRP-1; inhibition, % at 25 µM; 360,000 tested, 0.85% active; AID 602438, 2012;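 active = inhibition or corrected inhibition above about 18%, plus a signal ratio from 0.5 to 1.5, limit read from the data, passing the limit was not always enough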
Arr AP2 block – inhibitors of beta-arrestin/AP2 binding, primary screen, biochemical, GPCR trafficking, flow cytometry. beta-arrestin 1 C-terminal peptide binding to AP2 beta2-adaptin appendage (human). FITC-arrestin peptide / GST-AP2 beads; AP2 beta2 appendage carries R879A mutation. inhibition, % at 10 µM. 340,000 tested, 0.31% active. AID 504490, 2011;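 active = inhibition above a set limit, near 3 SD of compounds lacking own fluorescence, cut at about 54% in these data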
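Material – GST-tagged AP2 beta2-adaptin appendage (R879A) on 4 µm glutathione beads · Probe or stimulus – fluorescein-tagged arrestin peptide at 50 nM final · Timing – 12 min plus 1 h, RT · Detection – bead flow cytometry, FITC channel · Read-out basis – inhibition as reduced fluorescein signal on beads, percent · Medium – PBS plus Tween 20 (0.05%) and BSA (0.1%)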
ADAM17 inh – ADAM17 inhibitors, primary screen, biochemical, QFRET; recombinant ADAM17, EDANS/DABCYL FRET peptide cleavage; 370,000 tested, 0.83% active; inhibition, % at 6.95 µM; Disintegrin and metalloproteinase domain-containing protein 17 (Homo sapiens), P78536;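 active = inhibition above the mean of compounds lying between control limits plus 3 SD, set per campaign, cut at about 8.5% in these data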
CaV13 FRET inh – Primary screen for inhibitors of IQ motif and Ca2+-dependent inactivation inhibitor domain binding in CACNA1D, Förster resonance energy transfer in living cells, …. 340,000 tested, 0.098% active. HEK cells, CFP/YFP FRET ICDI-IQ, plate reader, 10 min; percent FRET-ratio fall versus neutral wells. inhibition, % at 12.3 µM;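 active = mean replicate inhibition of at least 30% and at least 1% of replicates passing that level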
FAS-TE inh – FAS thioesterase domain inhibitors, primary screen, biochemical, fluorescence intensity, uHTS. Fatty acid synthase (Homo sapiens), P49327. inhibition, % at 15 µM. AID 602261, 2012. 360,000 tested, 0.67% active. recombinant FAS-TE, OMFH fluorogenic substrate, fluorescence endpoint;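 active = compounds whose normalised, plate-corrected inhibition of enzyme fluorescence in the single-dose primary screen is 50% or more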
ADAM10 inh – human ADAM10 inhibitors, primary screen, biochemical, QFRET, HTS; Disintegrin and metalloproteinase domain-containing protein 10 (Homo sapiens), O14672; recombinant ADAM10, EDANS/DABCYL FRET peptide cleavage, 3 h; inhibition, % at 7 µM; 370,000 tested, 0.62% active;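 active = inhibition above a per-campaign cutoff equal to the mean of compounds falling between control-based bounds plus 3 SD, cut at about 20% in these data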
Of the large screens only hits and unclear results are named; the others gave an inactive call. Only some compounds are listed: those with a hit (about 2.9% of all), similar ones and a draw of the others.

CN(c1ccc(OCC(=O)OCC(=O)Nc2ccccc2)cc1)S(=O)(=O)c1ccc(F)cc1	none
C=CCNC(=O)c1ccccc1NC(=O)c1ccc(Cl)c(S(=O)(=O)Nc2ccccc2)c1	ADAM10 inh 27
Cc1ccc(Cn2c(=N)n(CC(=O)c3ccccc3)c3ccccc32)cc1	FAS-TE inh 64
Cc1ccccc1-n1ncc2c1CC(C)(C)CC2NC(=O)c1ccncc1 (stereo not given)	CendR NRP1 mod 44
Cc1cc(Cl)ccc1NC(=O)c1ccc2c(c1)CCN2S(C)(=O)=O	CendR NRP1 mod 16
CC1CCC(NC(=O)COC(=O)c2cccnc2Cl)CC1 (stereo not given)	CendR NRP1 mod 24
COc1ccc(C2NC(=O)c3ccccc3O2)cc1 (stereo not given)	CendR NRP1 mod 23
C=CCc1ccc(OCCn2nnc3ccccc32)c(OC)c1	CendR NRP1 mod 26.8
COc1cccc(/C=C/C(=O)OCC(=O)c2ccc(Br)cc2)c1	CendR NRP1 mod 18 (no result: Arr AP2 block)
CCCc1c(-c2ccc(F)cc2)ncn1Cc1ccccc1OC	CendR NRP1 mod 22 (no result: Arr AP2 block)
CC(C)Cn1c(N)c(C(=O)COC(=O)c2cccc(Cl)c2)c(=O)n(C)c1=O	none
O=c1ccc2cc3c([nH]c4ccc(Br)cc43)oc-2c1O	Arr AP2 block 72
COc1cc(CNc2ncnc3c2ncn3[C@H]2CN(Cc3ccco3)C[C@@H](CO)O2)cc(OC)c1OC	none (no result: Arr AP2 block)
Cc1ccc(/C=C2/SC(=O)NC2=S)o1	CendR NRP1 mod 53 (no result: ADAM17 inh, CaV13 FRET inh, ADAM10 inh)
COC(=O)c1cc(-c2ccc(F)cc2OCc2ccccc2)c(=O)n2c1CCC2	none (no result: CendR NRP1 mod, Arr AP2 block, CaV13 FRET inh, FAS-TE inh)
CC(C)n1nnnc1C1(C)CN(S(C)(=O)=O)CC(=O)N1Cc1cccc(C(F)(F)F)c1 (stereo not given)	none (no result: CendR NRP1 mod, Arr AP2 block, CaV13 FRET inh, FAS-TE inh)
CCN(CC(=O)Nc1c(F)cccc1F)C(=O)CCN1C(=O)c2cccc([N+](=O)[O-])c2C1=O	none
Cc1ccc(-c2nnc(SCC(=O)NN=Cc3c[nH]c4ccccc34)n2-c2ccccc2)cc1	none (no result: CendR NRP1 mod, Arr AP2 block, CaV13 FRET inh, FAS-TE inh)
C=CC[C@@H](CC(=O)N(CCO)Cc1ccccc1)C(=O)N[C@@H](COC(=O)[C@H](CC=C)CC(=O)OC(C)(C)C)Cc1c[nH]c2ccccc12	ADAM17 inh 22, ADAM10 inh 35
CCn1ncc(Br)c1C(=O)N(C)C12CC3CC(CC(C3)C1)C2	CendR NRP1 mod 27 (no result: CaV13 FRET inh)
O=C(NCC1CCCO1)c1nn2c(c1Cl)NC(c1ccc(F)cc1)CC2C(F)(F)F (stereo not given)	none
Cc1ccc2nc(-c3ccc(NC(=O)CSc4nnc(-c5cccc(Cl)c5)n4Cc4ccco4)cc3)sc2c1	none (no result: CendR NRP1 mod, Arr AP2 block, CaV13 FRET inh, FAS-TE inh)
CCN(C[C@H]1N[C@@](CC)(C(=O)OC)[C@H]2C(=O)N(C)C(=O)[C@@H]12)S(=O)(=O)c1ccc(OC)cc1	CendR NRP1 mod 28
CCOc1cccc(/C=N\NC(=O)Cc2cccs2)c1O	none (no result: CendR NRP1 mod, Arr AP2 block, CaV13 FRET inh, FAS-TE inh)
CCCN1CCC(=O)N([C@H](CSc2ccccc2)CC(C)C)CC1	none
O=C(NC(Cc1ccccc1)c1nc2ccccc2[nH]1)c1ccc(Cl)c([N+](=O)[O-])c1 (stereo not given)	none
CCN(CC)S(=O)(=O)c1cccc(C(=O)NC(Cc2c[nH]c3ccccc23)c2nnc3n2CCCCC3)c1 (stereo not given)	CendR NRP1 mod 26
CC(C)C(Cl)=NOC(=O)Nc1ccc(S(N)(=O)=O)cc1	none
C[C@@]12C(=O)Nc3ccc(F)cc3C(=O)N1[C@H]1c3ccccc3OC[C@@H]1[C@@H]2c1ccccc1	none (no result: ADAM17 inh, CaV13 FRET inh, ADAM10 inh)
CCc1cccc(NC(=O)CC2Oc3ccccc3NC2=O)c1 (stereo not given)	none
O=C1C=C(c2ccc(-c3ccccc3)cc2)C[C@@H](c2ccc(Cl)cc2)C1	none
CCOc1ccc(S(=O)(=O)N2CCN(C(=O)Cc3ccc(S(=O)(=O)N4CCOCC4)s3)CC2)cc1	none
Cc1ccc2cc(CN(CCCN(C)C)C(=S)NCc3ccccc3)c(=O)[nH]c2c1C	none
CC[C@]12c3[nH]c4ccc(Cl)cc4c3CCN1C(=O)[C@@H](CC(=O)NCC13CC4CC(CC(C4)C1)C3)C[C@@H]2C(=O)N1CCN(C(=O)c2ccco2)CC1	ADAM10 inh 35
COC(=O)[C@@]12C[C@@H](CC(=O)NCc3cccc(C(F)(F)F)c3)C(=O)N(Cc3cccc4ccccc34)C1=CCC(C)(C)C2	none (no result: Arr AP2 block, FAS-TE inh)
Cc1cccc(N(CC(=O)NCc2ccc(F)cc2)C(=O)c2csnn2)c1C	CendR NRP1 mod 20
CCN(CC)C(=O)CSc1nnc(-c2c[nH]c3ccccc23)o1	CendR NRP1 mod 31
COc1ccc2c(c1)[C@H]1[C@H](CO2)[C@H](c2ccccc2)[C@]2(C)C(=O)N(Cc3ccc(C)cc3)CC(=O)N12	FAS-TE inh 63.3 (no result: ADAM17 inh, CaV13 FRET inh, ADAM10 inh)
COc1ccc2c(c1)OC[C@H]1[C@H]2N2C(=O)c3cc(OC)c(OC)cc3NC(=O)[C@@]2(C)[C@H]1c1ccccc1	FAS-TE inh 91.3
CCCC1CC(C)(/C(C)=N\NC(N)=S)OC1=O (stereo not given)	Arr AP2 block 56
Cn1cnc([N+](=O)[O-])c1S(=O)(=O)Oc1ccc(Cl)cc1	FAS-TE inh 52
O=C(Nc1cc(Cl)ccc1F)C1CCCN(c2nnc(-n3cccc3)s2)C1 (stereo not given)	none (no result: CendR NRP1 mod, Arr AP2 block, CaV13 FRET inh, FAS-TE inh)
C#CCOCCOCCOCCNc1nc(N2CCN(C(=O)CCCCCCCCCCNC(=O)Cn3cc(CCCCCN)nn3)CC2)nc(N2CCN(C(=O)CCCCCCCCCCNC(=O)Cn3cc(CCCCCN)nn3)CC2)n1	CendR NRP1 mod 18.4 (no result: ADAM17 inh, CaV13 FRET inh, ADAM10 inh)
O=C1C[C@@H](C(=O)Nc2ccc(Cl)cc2)[C@@H](c2ccccc2)O1	none (no result: CendR NRP1 mod, Arr AP2 block, CaV13 FRET inh, FAS-TE inh)
C[C@H](CO)N1C[C@H](C)[C@@H](CN(C)S(=O)(=O)c2cccc(F)c2)Oc2ncc(Br)cc2C1=O	none (no result: Arr AP2 block)
Cc1ccccc1-c1noc(-c2ccccc2C(=O)N2CCCC2)n1	CendR NRP1 mod 20
Fc1cc(Cl)ccc1Nc1nc(NCc2ccccc2)nc2ccsc12	CendR NRP1 mod 26 (no result: Arr AP2 block)
C[C@H]1CN([C@@H](C)CO)C(=O)c2cc(NC(=O)Cc3ccccc3)ccc2O[C@H]1CN(C)Cc1ccccc1	none
CCOCCCNc1nc2nc3ccc(C)cn3c(=O)c2cc1C(=O)NCC1CCCO1 (stereo not given)	CaV13 FRET inh active
CCCCCCCCCCOC(=O)Cn1c(COc2ccc(Cl)cc2)[n+](C)c2ccccc21	CendR NRP1 mod 20

Screening data: PubChem, several laboratories
